Experimental data published in ChEMBL document CHEMBL2311305, “Antiproliferative potency of novel benzofuran-2-carboxamides on tumour cell lines: cell death mechanisms and determination of crystal structure” (Eur J Med Chem, 2013).
pIC50: −log10 of the molar value. Calls of active or inactive are those of the source. The rule behind the calls is not given here.

How the values were obtained:
SK-BR-3 [1] = assay: Induction of apoptosis in human SKBR3 cells assessed as caspase9 activation at 5 uM after 24 to 48 hrs by caspase protease assay; format: functional, cell-based
Summary of the method: (§1)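 Compound at 5 µM on SK-BR-3 and 10 µM on SW620. Cells harvested after 24 and 48 h, washed in PBS, lysed 10 min on ice, centrifuged. Lysate diluted to 3 mg/mL protein and mixed with DTT-containing reaction buffer and caspase-3, -8 or -9 substrate. Incubated 90 min at 37 °C in the dark. Absorbance read at 405 nm, duplicates, compared with untreated control.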

SK-BR-3 [2] = assay: Induction of apoptosis in human SKBR3 cells assessed as caspase8 activation at 5 uM after 24 to 48 hrs by caspase protease assay; format: functional, cell-based; summary of the method: as §1
SK-BR-3 [3] = assay: Induction of apoptosis in human SKBR3 cells assessed as caspase3 activation at 5 uM after 24 to 48 hrs by caspase protease assay; format: functional, cell-based; summary of the method: as §1
SK-BR-3 [4] = assay: Induction of cell cycle arrest in human SKBR3 cells assessed as G2/M phase cells at 10 uM after 48 hrs by PI-staining based flow cytometric analysis (reference value: 11.6 +/- 0.3%); format: functional
SK-BR-3 [5] = assay: Induction of cell cycle arrest in human SKBR3 cells assessed as G2/M phase cells at 5 uM after 48 hrs by PI-staining based flow cytometric analysis (reference value: 11.6 +/- 0.3%); format: functional
SK-BR-3 [6] = assay: Induction of cell cycle arrest in human SKBR3 cells assessed as S phase cells at 10 uM after 48 hrs by PI-staining based flow cytometric analysis (reference value: 35.2 +/- 1.8%); format: functional
SK-BR-3 [7] = assay: Induction of cell cycle arrest in human SKBR3 cells assessed as S phase cells at 5 uM after 48 hrs by PI-staining based flow cytometric analysis (reference value: 35.2 +/- 1.8%); format: functional
SK-BR-3 [8] = assay: Induction of cell cycle arrest in human SKBR3 cells assessed as G1 phase cells at 10 uM after 48 hrs by PI-staining based flow cytometric analysis (reference value: 53.3 +/- 1.5%); format: functional
SK-BR-3 [9] = assay: Induction of cell cycle arrest in human SKBR3 cells assessed as G1 phase cells at 5 uM after 48 hrs by PI-staining based flow cytometric analysis (reference value: 53.3 +/- 1.5%); format: functional
SK-BR-3 [10] = assay: Induction of cell cycle arrest in human SKBR3 cells assessed as subG1 phase cells at 10 uM after 48 hrs by PI-staining based flow cytometric analysis (reference value: 27.5 +/- 0.2%); format: functional
SK-BR-3 [11] = assay: Induction of cell cycle arrest in human SKBR3 cells assessed as subG1 phase cells at 5 uM after 48 hrs by PI-staining based flow cytometric analysis (reference value: 27.5 +/- 0.2%); format: functional
SK-BR-3 [12] = assay: Induction of cell cycle arrest in human SKBR3 cells assessed as G2/M phase cells at 5 uM after 24 hrs by PI-staining based flow cytometric analysis (reference value: 33.7 +/- 0.3%); format: functional
SK-BR-3 [13] = assay: Induction of cell cycle arrest in human SKBR3 cells assessed as G2/M phase cells at 10 uM after 24 hrs by PI-staining based flow cytometric analysis (reference value: 33.7 +/- 0.3%); format: functional
SK-BR-3 [14] = assay: Induction of cell cycle arrest in human SKBR3 cells assessed as S phase cells at 10 uM after 24 hrs by PI-staining based flow cytometric analysis (reference value: 26.2 +/- 2.3%); format: functional
SK-BR-3 [15] = assay: Induction of cell cycle arrest in human SKBR3 cells assessed as S phase cells at 5 uM after 24 hrs by PI-staining based flow cytometric analysis (reference value: 26.2 +/- 2.3%); format: functional
SK-BR-3 [16] = assay: Induction of cell cycle arrest in human SKBR3 cells assessed as G1 phase cells at 10 uM after 24 hrs by PI-staining based flow cytometric analysis (reference value: 40.1 +/- 0.7%); format: functional
SK-BR-3 [17] = assay: Induction of cell cycle arrest in human SKBR3 cells assessed as G1 phase cells at 5 uM after 24 hrs by PI-staining based flow cytometric analysis (reference value: 40.1 +/- 0.7%); format: functional
SK-BR-3 [18] = assay: Induction of cell cycle arrest in human SKBR3 cells assessed as subG1 phase cells at 10 uM after 24 hrs by PI-staining based flow cytometric analysis (reference value: 25.1 +/- 0.4%); format: functional
HeLa = assay: Cytotoxicity against human HeLa cells after 72 hrs by MTT assay; format: functional, cell-based; conditions: Homo sapiens, HeLa, 72 h
Summary of the method: (§2)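 Cells seeded at 3000-6000 per well on day 0, according to cell line doubling time. Compound added in five 10-fold dilutions, 72-h incubation, then MTT colorimetric read-out. Absorbances converted to percentage growth by NCI formulae. IC50 obtained by linear regression between the concentrations bracketing PG 50; ">100" assigned when no concentration reaches it. Quadruplicate points, three independent experiments.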

SK-BR-3 [19] = assay: Induction of cell cycle arrest in human SKBR3 cells assessed as subG1 phase cells at 5 uM after 24 hrs by PI-staining based flow cytometric analysis (reference value: 25.1 +/- 0.4%); format: functional
MIA PaCa-2 = assay: Cytotoxicity against human MIAPaCa2 cells after 72 hrs by MTT assay; format: functional, cell-based; conditions: Homo sapiens, MIA PaCa-2, 72 h; summary of the method: as §2
WI-38 = assay: Cytotoxicity against human WI38 cells after 72 hrs by MTT assay; format: cell-based; conditions: Homo sapiens, WI-38, 72 h; summary of the method: as §2
SW-620 [20] = assay: Cytotoxicity against human SW620 cells after 72 hrs by MTT assay; format: functional, cell-based; conditions: for pIC50: Homo sapiens, SW-620, 72 h; summary of the method: as §2
MCF7 = assay: Cytotoxicity against human MCF7 cells after 72 hrs by MTT assay; format: functional, cell-based; conditions: Homo sapiens, MCF7, 72 h; summary of the method: as §2
SK-BR-3 [21] = assay: Cytotoxicity against human SKBR3 cells after 72 hrs by MTT assay; format: functional, cell-based; conditions: SK-BR-3, 72 h; summary of the method: as §2
SW-620 [22] = assay: Induction of mitotic catastrophe in human SW620 cells assessed as accumulation of G2/M phase cells at 5 to 10 uM after 24 to 48 hrs by PI-staining based flow cytometric analysis relative to control; format: functional, cell-based
SW-620 [23] = assay: Induction of apoptosis in human SW620 cells assessed as caspase9 activation at 10 uM after 24 to 48 hrs by caspase protease assay; format: functional, cell-based; summary of the method: as §1
SW-620 [24] = assay: Induction of apoptosis in human SW620 cells assessed as caspase8 activation at 10 uM after 24 to 48 hrs by caspase protease assay; format: functional, cell-based; summary of the method: as §1
SW-620 [25] = assay: Induction of apoptosis in human SW620 cells assessed as caspase3 activation at 10 uM after 24 to 48 hrs by caspase protease assay; format: functional, cell-based; summary of the method: as §1
SW-620 [26] = assay: Induction of cell cycle arrest in human SW620 cells assessed as G2/M phase cells at 10 uM after 48 hrs by PI-staining based flow cytometric analysis (reference value: 8.9 +/- 0.4%); format: functional
SW-620 [27] = assay: Induction of cell cycle arrest in human SW620 cells assessed as S phase cells at 10 uM after 48 hrs by PI-staining based flow cytometric analysis (reference value: 39.9 +/- 0.5%); format: functional
SW-620 [28] = assay: Induction of cell cycle arrest in human SW620 cells assessed as G2/M phase cells at 5 uM after 48 hrs by PI-staining based flow cytometric analysis (reference value: 8.9 +/- 0.4%); format: functional
SW-620 [29] = assay: Induction of cell cycle arrest in human SW620 cells assessed as S phase cells at 5 uM after 48 hrs by PI-staining based flow cytometric analysis (reference value: 39.9 +/- 0.5%); format: functional
SW-620 [30] = assay: Induction of cell cycle arrest in human SW620 cells assessed as G1 phase cells at 5 uM after 48 hrs by PI-staining based flow cytometric analysis (reference value: 51.1 +/- 2.5%); format: functional
SW-620 [31] = assay: Induction of cell cycle arrest in human SW620 cells assessed as G1 phase cells at 10 uM after 48 hrs by PI-staining based flow cytometric analysis (reference value: 51.1 +/- 2.5%); format: functional
SW-620 [32] = assay: Induction of cell cycle arrest in human SW620 cells assessed as subG1 phase cells at 10 uM after 48 hrs by PI-staining based flow cytometric analysis (reference value: 8.5 +/- 2.1%); format: functional
SW-620 [33] = assay: Induction of cell cycle arrest in human SW620 cells assessed as subG1 phase cells at 5 uM after 48 hrs by PI-staining based flow cytometric analysis (reference value: 8.5 +/- 2.1%); format: functional
SW-620 [34] = assay: Induction of cell cycle arrest in human SW620 cells assessed as G2/M phase cells at 10 uM after 24 hrs by PI-staining based flow cytometric analysis (reference value: 12.6 +/- 1%); format: functional
SW-620 [35] = assay: Induction of cell cycle arrest in human SW620 cells assessed as G2/M phase cells at 5 uM after 24 hrs by PI-staining based flow cytometric analysis (reference value: 12.6 +/- 1%); format: functional
SW-620 [36] = assay: Induction of cell cycle arrest in human SW620 cells assessed as S phase cells at 10 uM after 24 hrs by PI-staining based flow cytometric analysis (reference value: 41.1 +/- 0.8%); format: functional
SW-620 [37] = assay: Induction of cell cycle arrest in human SW620 cells assessed as S phase cells at 5 uM after 24 hrs by PI-staining based flow cytometric analysis (reference value: 41.1 +/- 0.8%); format: functional
SW-620 [38] = assay: Induction of cell cycle arrest in human SW620 cells assessed as G1 phase cells at 10 uM after 24 hrs by PI-staining based flow cytometric analysis (reference value: 46.3 +/- 1.8%); format: functional
SW-620 [39] = assay: Induction of cell cycle arrest in human SW620 cells assessed as G1 phase cells at 5 uM after 24 hrs by PI-staining based flow cytometric analysis (reference value: 46.3 +/- 1.8%); format: functional
SW-620 [40] = assay: Induction of cell cycle arrest in human SW620 cells assessed as subG1 phase cells at 10 uM after 24 hrs by PI-staining based flow cytometric analysis (reference value: 6.9 +/- 2.1%); format: functional
SW-620 [41] = assay: Induction of cell cycle arrest in human SW620 cells assessed as subG1 phase cells at 5 uM after 24 hrs by PI-staining based flow cytometric analysis (reference value: 6.9 +/- 2.1%); format: functional

Cl.O=C(Nc1nc2ccc(C3=NCCN3)cc2[nH]1)c1cc2ccccc2o1
Activity (SK-BR-3 [1]): Active | Activity (SK-BR-3 [2]): Active | Activity (SK-BR-3 [3]): Active | Activity (SK-BR-3 [4]): 15.9% | Activity (SK-BR-3 [5]): 9.7% | Activity (SK-BR-3 [6]): 31.3% | Activity (SK-BR-3 [7]): 68.5% | Activity (SK-BR-3 [8]): 52.8% | Activity (SK-BR-3 [9]): 21.8% | Activity (SK-BR-3 [10]): 36.3% | Activity (SK-BR-3 [11]): 38.1% | Activity (SK-BR-3 [12]): 10% | Activity (SK-BR-3 [13]): 6.4% | Activity (SK-BR-3 [14]): 23.6% | Activity (SK-BR-3 [15]): 31.5% | Activity (SK-BR-3 [16]): 70% | Activity (SK-BR-3 [17]): 58.5% | Activity (SK-BR-3 [18]): 31.5% | pIC50 (HeLa): 4.16 | Activity (SK-BR-3 [19]): 33.1% | pIC50 (MIA PaCa-2): 4.04 | pIC50 (WI-38): < 4.00 | pIC50 (SW-620 [20]): 4.13 | pIC50 (MCF7): 5.15 | pIC50 (SK-BR-3 [21]): 5.42

Cl.O=C(Nc1ccc(C2=NCCN2)cc1)c1cc2ccccc2o1
Activity (SW-620 [22]): Active | Activity (SW-620 [23]): inactive | Activity (SW-620 [24]): inactive | Activity (SW-620 [25]): inactive | Activity (SW-620 [26]): 10.5% | Activity (SW-620 [27]): 42.6% | Activity (SW-620 [28]): 8.3% | Activity (SW-620 [29]): 40.7% | Activity (SW-620 [30]): 46.8% | Activity (SW-620 [31]): 46.9% | Activity (SW-620 [32]): 8.2% | Activity (SW-620 [33]): 4.9% | Activity (SW-620 [34]): 13.5% | Activity (SW-620 [35]): 12.7% | Activity (SW-620 [36]): 40.9% | Activity (SW-620 [37]): 43.9% | Activity (SW-620 [38]): 45.7% | Activity (SW-620 [39]): 43.4% | Activity (SW-620 [40]): 10.4% | Activity (SW-620 [41]): 7.1% | pIC50 (HeLa): 4.56 | pIC50 (MIA PaCa-2): 4.50 | pIC50 (WI-38): 4.63 | Activity (SW-620 [20]): Dose-dependent effect | pIC50 (SW-620 [20]): 5.19 | pIC50 (MCF7): 4.58 | pIC50 (SK-BR-3 [21]): 4.39
